Screening results from PubChem.
SR-BI HDL uptake: blocks mouse SR-BI lipid uptake from DiI-HDL; ldlA[mSR-BI] CHO cells, DiI-HDL uptake fluorescence, 3 h; actives 0.96% (n = 320,000); Q61009; inhibition, % at 12.5 µM;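 active = mean replicate inhibition of at least 70% and a set share of replicates each scoring 70 or more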;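 also: 0% = median of neutral control wells and 100% = median of positive control wells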
Yeast superoxide: caloric restriction mimetics inhibiting age-related superoxide in yeast; S. cerevisiae aged cells, superoxide DHE fluorescence; stronger effect = lower value; superoxide response (% of plate mean), % at 10 µM; actives 0.18% (n = 330,000); AID 2690;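 active = superoxide response under a set limit, about three screen SD below normal, cut at about 65% in these data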;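 also: yeast aged for seven days with compound at 30 °C before DHE staining; 100% = average MFI of all compound-treated wells on the plate with controls excluded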
AHR act: human AHR activation | P35869 | AHR-responsive luciferase reporter cells, luminescence | activation, % at 5 µM | actives 2.5% (n = 320,000) | AID 2796; in the data active = activation above about 47%;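 also: 0% = vehicle wells and 100% = reference agonist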
SR-BI uptake up: SR-BI HDL lipid transfer activation; CHO ldlA[mSR-BI] cells, DiI-HDL uptake fluorescence, 3 h; 100 = double the neutral-control signal; activation, % at 12.5 µM; actives 0.096% (n = 320,000); AID 504775;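 active = mean replicate activation of at least 60% and every replicate at or above 60%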;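 also: 0% = median plate neutral-control signal and 100% = twice that signal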
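System: LDL receptor-deficient CHO ldlA cells overexpressing murine SR-BI | Timing: 3 h uptake period with compound, 37 °C | Medium: HEPES-buffered (25 mM, pH 7.4) F12 plus 0.5% BSA | Dosing: Single-point compound dose | Signal: Bottom-read fluorescence, 550/595 nm | Read-out: Retained DiI signal reflecting DiI-HDL uptake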
Lipid droplet: modulators of hepatic lipid droplet formation; AML12 mouse hepatocytes, oleate lipid droplets, BODIPY imaging; inhibition, % at 6.5 µM; actives 0.4% (n = 240,000); AID 1656;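 active = lipid droplet intensity inhibited by at least 50%, with more than 500 cells counted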
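Assay system: AML12 mouse liver cells | Compound dosing: One dose, 6.5 µM compound | Read-out basis: Droplet intensity reduction, % inhibition | Measured by: Fluorescence imaging, 20x objective, two fields per well | Schedule: Overnight treatment with compound plus oleate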
SMARCA2 act: increases SMARCA2 function in MMTV reporter cells. MG213 cells, MMTV-luciferase reporter, dexamethasone, overnight. activation, % at 9.1 µM. actives 1% (n = 370,000); in the data active = activation above about 7.8%;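 also: 0% = vehicle wells and 100% = reference activator wells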
AHR act confirm: confirmation of human aryl hydrocarbon receptor activators. shares compounds with AHR act. human cells, AHR-responsive luciferase reporter, luminescence. activation, % at 9 µM. actives 87% (n = 2,300). AID 2845; in the data active = activation above about 49%;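 also: HepG2 hepatoma cells carrying a DRE-driven firefly luciferase reporter; 0% = vehicle wells and 100% = reference agonist wells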
PXR counter: PXR activation, counter-screen for AHR activators. actives 88% (n = 2,300). activation, % at 11.6 µM. shares compounds with AHR act. cell-based PXR reporter, luciferase luminescence; in the data active = activation above about 11%;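 also: human hepatoma DPX-2 cells expressing full-length human PXR; 0% = DMSO and 100% = reference agonist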
Target sequence (O75469 whole entry, looked up): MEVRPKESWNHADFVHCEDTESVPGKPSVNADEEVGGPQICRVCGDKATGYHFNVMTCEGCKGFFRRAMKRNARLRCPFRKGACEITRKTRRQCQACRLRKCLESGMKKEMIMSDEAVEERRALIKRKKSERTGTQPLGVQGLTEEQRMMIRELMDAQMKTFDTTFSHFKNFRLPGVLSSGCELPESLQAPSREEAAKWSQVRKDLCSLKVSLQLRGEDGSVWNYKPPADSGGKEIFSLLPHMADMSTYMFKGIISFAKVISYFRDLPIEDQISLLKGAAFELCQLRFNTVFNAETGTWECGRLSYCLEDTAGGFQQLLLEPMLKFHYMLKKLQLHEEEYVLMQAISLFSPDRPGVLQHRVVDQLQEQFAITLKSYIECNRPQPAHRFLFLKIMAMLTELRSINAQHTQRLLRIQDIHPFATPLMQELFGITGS
Active calls of the source: *. The list is not random: actives were taken first. Their share in the collection is about 4.3%.

For CCOC(=O)c1c(N/N=C/c2ccncc2)n[nH]c1C the results were SR-BI HDL uptake -14, Yeast superoxide 106, AHR act 97*, SR-BI uptake up 14, Lipid droplet -5, SMARCA2 act 2, AHR act confirm 66* and PXR counter 15*.
Clc1ccc(-c2nc3ncccn3c2Cl)cc1 was read as SR-BI HDL uptake -2, Yeast superoxide 120, AHR act 87*, SR-BI uptake up 2, Lipid droplet -10, AHR act confirm 148* and PXR counter 55*.
For O=[N+]([O-])c1cccn2cc(-c3ccc(Br)cc3)nc12 the results were SR-BI HDL uptake 32, Yeast superoxide 107, AHR act 107*, SR-BI uptake up -32, Lipid droplet -2, SMARCA2 act -2, AHR act confirm 214* and PXR counter 17*.
N#CCCCc1cn(-c2cccc(-c3noc4c3C(=O)N(CC(=O)N3CCOCC3)CC4)c2)nn1 was read as SMARCA2 act 0.
COc1cc(C(=O)NCC2CCCO2)ccc1OCc1ccc(Cl)cc1 (stereo unspecified) was read as SR-BI HDL uptake 52, Yeast superoxide 108, AHR act 0, SR-BI uptake up -52 and SMARCA2 act 6.
For COC(=O)c1c(-c2ccccc2OC)sc2cc3c(cc12)OCO3 the results were SR-BI HDL uptake 22, Yeast superoxide 88, AHR act 108*, SR-BI uptake up -22, SMARCA2 act -1, AHR act confirm 92* and PXR counter 226*.
For CCOCCc1nnc(NC(=O)c2ccc(OC)c(OC)c2)s1 the results were SR-BI HDL uptake 11, Yeast superoxide 99, AHR act 115*, SR-BI uptake up -11, Lipid droplet -3, SMARCA2 act -3 and AHR act confirm 81*.
Screening Cc1ccccc1N(C)S(=O)(=O)c1ccc2[nH]cc(C(=O)NCC3CCCO3)c(=O)c2c1 (stereo unspecified) returned SR-BI HDL uptake 0, Yeast superoxide 102, AHR act 3, SR-BI uptake up 0 and Lipid droplet -9.
N#Cc1nc(-c2ccc(F)cc2)oc1NCCCn1ccnc1 was read as Yeast superoxide 122, AHR act 106*, Lipid droplet -6, AHR act confirm 97* and PXR counter 30*.
For C[C@H]1CN(S(=O)(=O)C(C)(C)C)[C@H](CCO)/C1=C\CCO the results were SMARCA2 act -5.
`Cc1ccccc1OCc1nc2ccccc2c(=O)n1/N=C/c1c[nH]c2ccccc12` gave SR-BI HDL uptake 31, Yeast superoxide 109, AHR act 85*, SR-BI uptake up -31, Lipid droplet 0, SMARCA2 act 0, AHR act confirm 35 and PXR counter 89*.
For COC(=O)[C@]12C[C@H](CC(=O)N3CCN(C(=O)C4CC4)CC3)C(=O)N(Cc3cccc4ccccc34)C1=C[C@H](C(C)(C)C)O[C@@H]2C the results were SMARCA2 act -3.
Cn1ncc(Br)c1C(=O)Nc1ccc(F)cc1F was read as SR-BI HDL uptake 9, Yeast superoxide 101, AHR act 85*, SR-BI uptake up -9, Lipid droplet -14, SMARCA2 act -3, AHR act confirm 80* and PXR counter 17*.
`CCc1ccc(CNCC(=O)N2CCC3(CC2)OCCO3)s1` gave SMARCA2 act 3.
`COC(=O)[C@H](CC(C)C)N(CCCc1cn(CC2CCCCC2)nn1)S(=O)(=O)c1ccc(F)cc1Br` gave SMARCA2 act -4.
Screening CCCCN(CC)CCCNC(=S)Nc1ccc2nc(N3CCN(C)CC3)cc(C)c2c1 returned SR-BI HDL uptake 19, Yeast superoxide 96, AHR act 3, SR-BI uptake up -19, Lipid droplet 5 and SMARCA2 act 2.
`O=C(Nc1ccc(F)cc1F)c1cc(Cl)sc1Cl` gave SR-BI HDL uptake -22, Yeast superoxide 100, AHR act 0, SR-BI uptake up 22 and SMARCA2 act 2.
Screening COC(=O)C1CN(Cc2ccccc2)CCS(=O)(=O)N1Cc1cn(Cc2ccccc2)nn1 (stereo unspecified) returned SMARCA2 act -3.
Screening O=S1(=O)CC2c3ccccc3CCN2CN1Cc1ccc(F)cc1 (stereo unspecified) returned SMARCA2 act -4.
For Oc1ccc(-c2csc(Nc3ccccn3)n2)c(O)c1 the results were SR-BI HDL uptake 52, Yeast superoxide 107, AHR act 169*, SR-BI uptake up -52, Lipid droplet 8, SMARCA2 act 4, AHR act confirm 103* and PXR counter 15*.
For CC(C)(C)c1ccc(-c2cn(C[C@H](Cc3ccccc3)n3c(=O)c4ccccc4n3Cc3ccco3)nn2)cc1 the results were SMARCA2 act -3.
For Fc1ccc(/C=N/Nc2ncnc3nc[nH]c23)cc1F the results were SR-BI HDL uptake 2, Yeast superoxide 95, AHR act 103*, SR-BI uptake up -2, Lipid droplet 13, SMARCA2 act 5, AHR act confirm 65* and PXR counter 32*.
`Clc1ccc2nc3c4ccccc4cnn3c2c1` gave SR-BI HDL uptake -10, Yeast superoxide 104, AHR act 105*, SR-BI uptake up 10, Lipid droplet -5, SMARCA2 act 5, AHR act confirm 90* and PXR counter 4.
Screening CC(=O)Nc1c(C(=O)c2ccc(F)cc2)oc2ccccc12 returned SR-BI HDL uptake -11, Yeast superoxide 114, AHR act 155*, SR-BI uptake up 11, SMARCA2 act -3, AHR act confirm 126* and PXR counter 39*.
`CC(=O)Nc1cc(-c2ccc(Cl)cc2)[nH]n1` gave SR-BI HDL uptake -5, Yeast superoxide 92, AHR act 95*, SR-BI uptake up 5, Lipid droplet -15, SMARCA2 act 2 and AHR act confirm 160*.
O=C(c1cn(-c2ccc(Cl)c(Cl)c2)nn1)C1CC1 was read as SR-BI HDL uptake -7, Yeast superoxide 94, AHR act 84*, SR-BI uptake up 7, SMARCA2 act 4, AHR act confirm 125* and PXR counter 29*.
`COCCn1c(C(C)C)nc2oc3ccccc3c(=O)c2c1=O` gave SR-BI HDL uptake -8, Yeast superoxide 74, AHR act 3, SR-BI uptake up 8 and SMARCA2 act -2.
